Mdm2 ligase inh = Mdm2 E3 ligase (human) inhibition. Q00987. cell-based MDM2 ubiquitination luciferase reporter, 2 h; 0 = plate control, 100 = twice control, blank-subtracted. signal enhancement, % at 5 µM. 0.11% of 210,000 active. AID 1230;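 active means signal enhancement of 30% or more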;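 further: luminescence tracks abundance of the self-degrading MDM2-luciferase fusion protein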
Target sequence (Q00987 whole entry, looked up, the tested form may be a part): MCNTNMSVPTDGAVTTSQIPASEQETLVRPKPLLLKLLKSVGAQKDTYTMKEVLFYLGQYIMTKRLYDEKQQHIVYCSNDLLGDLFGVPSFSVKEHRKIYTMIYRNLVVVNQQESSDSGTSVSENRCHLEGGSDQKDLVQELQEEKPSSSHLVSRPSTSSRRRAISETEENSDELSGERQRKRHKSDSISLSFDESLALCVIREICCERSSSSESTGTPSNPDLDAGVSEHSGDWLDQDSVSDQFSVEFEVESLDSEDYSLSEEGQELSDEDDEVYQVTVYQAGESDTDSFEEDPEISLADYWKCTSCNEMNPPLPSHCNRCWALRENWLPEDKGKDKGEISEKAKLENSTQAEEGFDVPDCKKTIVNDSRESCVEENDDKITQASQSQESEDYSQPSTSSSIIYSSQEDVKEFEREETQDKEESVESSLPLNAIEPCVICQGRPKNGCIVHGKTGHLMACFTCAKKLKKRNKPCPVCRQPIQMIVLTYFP
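test system = mammalian cells stably expressing self-ubiquitinating, self-degrading MDM2 E3–luciferase fusion | quantity = 2000 cells/well | incubation = cell settling 4 h, compound treatment 2 h, both 37 °C | signal = luminescence with SteadyLite reagent, 15 min at room temperature | evaluation = % enhancement relative to plate controls after blank subtraction | benchmarks = plate controls and plate blanks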
14-3-3 Bad PPI = disrupts binding of bovine 14-3-3 zeta to phospho-Bad peptide | TR-FRET 14-3-3zeta/Dy647-pBad peptide displacement, 1 h | 0.71% of 220,000 active | inhibition, % at 21.7 µM | AID 781;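 active means inhibition above about 70%, limit read from the data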;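 further: 0% = full 14-3-3 plus peptide FRET controls and 100% = background without 14-3-3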
Tb hexokinase = blocks Trypanosoma brucei hexokinase 1 activity | recombinant TbHK1, G6PDH-coupled NADH A340 | 0.11% of 220,000 active | inhibition, % at 10 µM;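 active means inhibition of 50% or more in the single-dose primary screen; inactive means inhibition below 50%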
Wee1 stabilizer = blocks degradation of human Wee1 kinase; P30291; HeLa Luc-Wee1K328M stability, luciferase luminescence; 100% = proteasome inhibitor MG132 effect; reporter increase, % at 5 µM; 1.2% of 220,000 active;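 active means activation above the mean of all tested compounds plus 3 SD, set per screening run, cut at about 8.8% in these data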;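 further: cells exposed to compound for 20 h before luminescence read; 0% = DMSO alone and 100% = MG132 at 30 µM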
Hck-Nef inh = blocks Nef-activated human Hck kinase; Recombinant Hck-YEEI plus Nef, Z-Lyte FRET kinase assay; inhibition, % at 20 µM; 0.68% of 220,000 active; AID 463187;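 active means Hck-Nef kinase inhibition above about 50%, limit read from the data; inactive means inhibition below that limit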;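 further: 0% = DMSO with Hck plus Nef and 100% = Hck alone without Nef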
The depositor's hits bear a star; . = no result given; [ ] = remark or other dose. The list is not random: actives were taken first. Their share in the collection is about 2.7%.

SMILES	Mdm2 ligase inh	14-3-3 Bad PPI	Tb hexokinase	Wee1 stabilizer	Hck-Nef inh
Cc1c(NC(=O)C(C)Sc2n[nH]c(N)n2)c(=O)n(-c2ccccc2)n1C (stereo not given)	-13	8	-7	0	1
CN1N=C2c3ccccc3CCCC2C1c1ccc(F)cc1 (stereo not given)	-39	2	1	6	-1
Cn1c(CNC(=O)c2ccco2)nnc1SCC(=O)Nc1cccc(Br)c1	-9	-7	0	1	-15
COc1cccc(C(=O)Nc2ccc3nc(N4CCN(c5ncccn5)CC4)cc(C)c3c2)c1OC	-7	38	-31	1	34
Cc1nc(NC(=O)c2ccco2)sc1-c1csc(Nc2ccc(Cl)cc2Cl)n1	-10	87*[fluorescence artefact?]	-13	-2	0
CCc1ccc(NCc2nc3ccccc3c(=O)[nH]2)cc1	-14	.	-2	0	0
O=C(NCCc1cnn(-c2ccccc2)c1)c1cc(COc2c(F)cccc2F)on1	-2	-8	1	0	32
O=C(Cc1cccs1)N/N=C/c1ccccc1	1	-3	-7	-3	29
Oc1ccc(C(c2nnnn2C2CCCC2)N2CCc3ccccc3C2)cc1 (stereo not given)	-27	76*	3	5	3
COc1ccc(C2CCN(Cc3cccnc3)CC2O)cc1 (stereo not given)	-9	0	6	1	-3
Cc1cc(C)nc(SCc2ccc(C(=O)NNC(=O)Nc3cccc(Cl)c3)cc2)n1	-4	94*	11	0	32
CCOc1ccc(NS(=O)(=O)c2ccc3[nH]cc(C(=O)N(CC)CC)c(=O)c3c2)cc1	-4	.	-18	17*	0
O=Cc1cn(-c2ccccc2)nc1-c1cc2c(ccc3ccccc32)oc1=O	-16	59	-2	0	24
COc1ccc(-c2noc(CCCC(=O)Nc3ccc(C(N)=O)cc3)n2)cc1	-29	-11	-2	1	2
CC(=C/C(=O)O)/C=C/c1ccc([N+](=O)[O-])cc1	-4	3	-35	11*	1
O=C(O)c1ccc2ncsc2c1	-13	82*	-14	-3	7
Cc1ccc(NC(=O)c2ccc(F)cc2F)cc1NS(C)(=O)=O	-7	2	-4	9.2*	8
CN(Cc1nc(Cc2ccccc2F)no1)[C@@H]1CS(=O)(=O)C[C@H]1O	10	-7	-8	-1	-2
COc1ccc(/C=N/NC(=O)CC(=O)NC2CCCCC2)cc1	-6	-5	-4	6	15
Oc1ccccc1-c1nc(/C=C/c2ccccc2)nn1-c1ccccc1	-12	15	27	9.6*	0
COc1ccc(-c2ncccc2O)cc1	-8	-1	-21	-1	0
CCc1ccc(S(=O)(=O)/N=C2/C=C(Sc3ncn[nH]3)C(=O)c3ccccc32)cc1	15	84*[fluorescence artefact?]	38	-2	-3
O=C(O)Cn1cnc2ccccc2c1=O	-6	17	-11	9.6*	2
Cc1ccc(C)c(NC(=O)c2cc3ccccn3n2)c1	-15	-2	10	-1	11
CCN(CC)S(=O)(=O)c1ccc(NC(=O)Cn2c(=O)sc3ccccc32)cc1	12	-4	13	9.2*	3
SMILES	Mdm2 ligase inh	14-3-3 Bad PPI	Tb hexokinase	Wee1 stabilizer	Hck-Nef inh
CCOC(=O)c1cc2ccc(OC(=O)c3ccco3)cc2oc1=O	-3	19	-6	0	136*
COc1cc(C(=O)Nc2cc(-c3nc4cc(C)ccc4o3)ccc2C)cc(OC)c1OC	-20	79*	-10	1	47
O=C(CN1C(=O)COc2ccccc21)N(Cc1cccnc1)Cc1ccccc1F	-15	6	-5	-3	2
c1ccc(Cc2ccc(OCCn3cncn3)cc2)cc1	-12	-1	-26	3	1
C=C(Cl)COc1ccc2c(CCCC)cc(=O)oc2c1	-17	3	24	9.3*	-12
N#Cc1c(NC(=S)NC(=O)c2ccccc2)sc2c1CCC2	11	-3	-17	3	3
CN(C)c1ncc(C2=C(Cl)C(=O)C(N3CCCC3)=C(Cl)C2=O)s1	.	79*[fluorescence artefact?]	-10	-3	0
COc1ccc2c(c1)nc(SCC(=O)C(C)(C)C)n2C	-1	73*	-1	0	1
COc1ccc(-c2nnc3n2-c2ccccc2SC3)cc1OC	-9	78*	2	-1	-1
COc1cc(-c2ncc3ccccn23)cc(OC)c1OC	-12	73*	-29	0	0
O=C(c1ccco1)N1CCN(C(c2ccc(Cl)cc2)c2nnnn2CC2CCCO2)CC1 (stereo not given)	-10	81*	-5	5	2
NC(N)=NC1=NC(=O)C(Cc2ccccc2)S1 (stereo not given)	-4	2	2	7	26
Cc1nc2c(c(N3CCOCC3)n1)OCC(=O)N2	-9	74*	-5	3	-3
COc1ccc2nc(/N=C/c3c(C)[nH]n(-c4ccc(C)cc4C)c3=O)sc2c1	-15	14	-7	1	2
COc1cc(/C=N/NC(=O)c2cc(-c3c(C)nn(-c4ccccc4)c3C)n[nH]2)ccc1O	-25	-8	-51	-1	43
CCOC(=O)c1c(C)[nH]c(C)c1C(=O)COc1ncnc2cc([N+](=O)[O-])ccc12	-11	-10	-5	-1	26
CC(=O)Nc1cc2c(cc1C(C)=O)OCCO2	0	10	-9	9.0*	2
CCN(CCO)c1ccc(-n2c(N)c(C(=O)OC)c3nc4ccccc4nc32)cc1	-12	87*	-19	-1	12
COC(=O)c1[nH]c(C)c(/C(O)=C2\C(=O)C(=O)N(CCN3CCOCC3)C2c2ccc(C)o2)c1C (stereo not given)	-15	0	-24	1	9
COC(=O)CSc1snnc1-c1ccc(Cl)cc1Cl	-6	5	16	0	-15
CCc1cc(=O)oc2cc(C)cc(OCC(C)=O)c12	-9	5	-12	11*	18
Cc1cc2nc(-c3ccccn3)c(-c3ccccn3)nc2cc1C	.	-3	-41	9.3*	28
CCN(CC)S(=O)(=O)c1ccc2nc(NC(=O)c3ccco3)sc2c1	.	-5	-34	9.6*	2
COc1ccc2ccccc2c1CN1CCCC(CO)C1 (stereo not given)	-10	31	-13	-3	1
Cc1nnc(SCC(C)C)[nH]c1=O	-8	6	3	9.4*	1
CN(C)C(=O)COC(=O)c1cccc(CN2C(=O)c3ccccc3C2=O)c1	-4	10	8	-2	19
OC(C#CCN1CCCCCC1)(c1ccccc1)c1cccnc1 (stereo not given)	-14	-1	7	3	1
Cc1cc(NC(=O)C23CCC(C)(c4nc5cc(Cl)c(Cl)cc5nc42)C3(C)C)no1 (stereo not given)	.	.	-11	0	8
CC1(C)SC2[C@H](NC(=O)C(NC(=O)N3CCNC3=O)c3ccccc3)C(=O)N2C1C(=O)O (stereo not given in full)	.	-4	3	-2	-4

Screens (PubChem)
